ChEMBL document CHEMBL3272221, “Phosphorus-nitrogen compounds. 21. Murine oncolytic and antifertility effect of adamantylaziridine compounds” (J Med Chem, 1978)
Activity calls are given as the source filed them. The rule behind the calls is not given here.

Legend:
[1] = Octanol-water partition coefficient, log P of the compound; assay type: physicochemical
Procedure, shortened: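 Shake-flask partitioning: 0.5 g solute in 50.0 mL each of 1-octanol and water, shaken 18 h at 24 °C. Layers were separated, filtered and evaporated (octanol removed as its water azeotrope), dried at 70 °C and weighed. Concentrations were determined gravimetrically.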

Mus musculus [2] = experiment: Antifertility activity in male Swiss albino mouse assessed as nonpregnant female mouse at 10 mg/kg, […] administered for 5 days followed by mating measured after 1 week; assay type: functional, organism-based; set-up: dose 10 mg/kg
Procedure, shortened: (§1)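 Male Swiss albino mice, 4–6 per group, dosed ip or orally by gavage for five consecutive days (10, 15, 22.5 or 33.8 mg/kg), then serially mated with females over successive mating periods against control groups. Read-outs were nonpregnant/total females and viable/total conceptus per period. Student's t test versus control (p < 0.05) was used only for groups with at least two pregnant females.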

Mus musculus [3] = experiment: Antifertility activity in male Swiss albino mouse assessed as viable conceptus at 15 mg/kg, ip administered for 5 days followed by mating measured after 5 weeks; assay type: functional, organism-based; set-up: dose 15 mg/kg; procedure, shortened: as §1
Mus musculus [4] = experiment: Antifertility activity in male Swiss albino mouse assessed as viable conceptus at 10 mg/kg, ip qd administered for 5 days followed by mating measured after 4 weeks; assay type: functional, organism-based; set-up: dose 10 mg/kg; procedure, shortened: as §1
Mus musculus [5] = experiment: Antifertility activity in male Swiss albino mouse assessed as viable conceptus at 10 mg/kg, ip administered for 5 days followed by mating measured after 5 weeks; assay type: functional, organism-based; set-up: dose 10 mg/kg; procedure, shortened: as §1
Mus musculus [6] = experiment: Antifertility activity in male Swiss albino mouse assessed as nonpregnant female mouse at 15 mg/kg, po qd administered for 5 days followed by mating measured after 1 week; assay type: functional, organism-based; set-up: dose 15 mg/kg; procedure, shortened: as §1
Mus musculus [7] = experiment: Antifertility activity in male Swiss albino mouse assessed as nonpregnant female mouse at 10 mg/kg, ip qd administered for 5 days followed by mating measured after 4 weeks; assay type: functional, organism-based; set-up: dose 10 mg/kg; procedure, shortened: as §1
Mus musculus [8] = experiment: Antifertility activity in male Swiss albino mouse assessed as nonpregnant female mouse at 33.8 mg/kg, po qd administered for 5 days followed by mating measured after 1 week; assay type: functional, organism-based; set-up: dose 33.8 mg/kg; procedure, shortened: as §1
Mus musculus [9] = experiment: Antifertility activity in male Swiss albino mouse assessed as nonpregnant female mouse at 33.8 mg/kg, ip qd administered for 5 days followed by mating measured after 5 weeks; assay type: functional, organism-based; set-up: dose 33.8 mg/kg; procedure, shortened: as §1
Mus musculus [10] = experiment: Antifertility activity in male Swiss albino mouse assessed as viable conceptus at 22.5 mg/kg, ip qd administered for 5 days followed by mating measured after 3 weeks; assay type: functional, organism-based; set-up: dose 22.5 mg/kg; procedure, shortened: as §1
L1210 [11] = experiment: Antitumor activity against mouse L1210 cells allografted in mouse assessed as mean survival time at 50 mg/kg, ip after 9 days; assay type: functional; settings: route intraperitoneal
Procedure, shortened: (§2)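 Mice bearing ip-implanted L1210 ascites cells dosed ip daily for 9 days, run by NCI contractors. Activity was expressed as % T/C, the mean survival time of treated over control animals as a percent, with >125% taken as active. Deaths at a given dose were recorded as toxicity.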

Mus musculus [12] = experiment: Antifertility activity in male Swiss albino mouse assessed as viable conceptus at 10 mg/kg, ip qd administered for 5 days followed by mating measured after 3 weeks; assay type: functional, organism-based; set-up: dose 10 mg/kg; procedure, shortened: as §1
Mus musculus [13] = experiment: Antifertility activity in male Swiss albino mouse assessed as nonpregnant female mouse at 22.5 mg/kg, po qd administered for 5 days followed by mating measured after 3 weeks; assay type: functional, organism-based; set-up: dose 22.5 mg/kg; procedure, shortened: as §1
Mus musculus [14] = experiment: Antifertility activity in male Swiss albino mouse assessed as nonpregnant female mouse at 15 mg/kg, ip qd administered for 5 days followed by mating measured after 1 week; assay type: functional, organism-based; set-up: dose 15 mg/kg; procedure, shortened: as §1
Mus musculus [15] = experiment: Toxicity in mouse allografted with mouse L1210 cells assessed as death at 200 mg/kg, ip; assay type: organism-based; set-up: dose 200 mg/kg, route intraperitoneal; settings: in vivo; procedure, shortened: as §2
Mus musculus [16] = experiment: Antifertility activity in male Swiss albino mouse assessed as nonpregnant female mouse at 33.8 mg/kg, ip qd administered for 5 days followed by mating measured after 4 weeks; assay type: functional, organism-based; set-up: dose 33.8 mg/kg; procedure, shortened: as §1
Mus musculus [17] = experiment: Antifertility activity in male Swiss albino mouse assessed as nonpregnant female mouse at 22.5 mg/kg, ip qd administered for 5 days followed by mating measured after 5 weeks; assay type: functional, organism-based; set-up: dose 22.5 mg/kg; procedure, shortened: as §1
Mus musculus [18] = experiment: Antifertility activity in male Swiss albino mouse assessed as nonpregnant female mouse at 33.8 mg/kg, ip qd administered for 5 days followed by mating measured after 3 weeks; assay type: functional, organism-based; set-up: dose 33.8 mg/kg; procedure, shortened: as §1
Mus musculus [19] = experiment: Antifertility activity in male Swiss albino mouse assessed as viable conceptus at 33.8 mg/kg, po qd administered for 5 days followed by mating measured after 3 weeks; assay type: functional, organism-based; set-up: dose 33.8 mg/kg; procedure, shortened: as §1
Mus musculus [20] = experiment: Antifertility activity in male Swiss albino mouse assessed as nonpregnant female mouse at 33.8 mg/kg, ip qd administered for 5 days followed by mating measured after 2 weeks; assay type: functional, organism-based; set-up: dose 33.8 mg/kg; procedure, shortened: as §1
Mus musculus [21] = experiment: Antifertility activity in male Swiss albino mouse assessed as nonpregnant female mouse at 22.5 mg/kg, po qd administered for 5 days followed by mating measured after 5 weeks; assay type: functional, organism-based; set-up: dose 22.5 mg/kg; procedure, shortened: as §1
Mus musculus [22] = experiment: Antifertility activity in male Swiss albino mouse assessed as nonpregnant female mouse at 22.5 mg/kg, ip qd administered for 5 days followed by mating measured after 1 week; assay type: functional, organism-based; set-up: dose 22.5 mg/kg; procedure, shortened: as §1
[23] = Solubility of the compound in water; assay type: physicochemical; settings: buffer
Procedure, shortened: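 Saturated aqueous solutions were shaken 23 h at 24 °C. The dissolved amount was determined gravimetrically after evaporation and drying at 70 °C.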

Mus musculus [24] = experiment: Antifertility activity in male Swiss albino mouse assessed as nonpregnant female mouse at 10 mg/kg, ip qd administered for 5 days followed by mating measured after 2 weeks; assay type: functional, organism-based; set-up: dose 10 mg/kg; procedure, shortened: as §1
Mus musculus [25] = experiment: Antifertility activity in male Swiss albino mouse assessed as viable conceptus at 22.5 mg/kg, ip qd administered for 5 days followed by mating measured after 2 weeks; assay type: functional, organism-based; set-up: dose 22.5 mg/kg; procedure, shortened: as §1
Mus musculus [26] = experiment: Antifertility activity in male Swiss albino mouse assessed as nonpregnant female mouse at 33.8 mg/kg, po qd administered for 5 days followed by mating measured after 5 weeks; assay type: functional, organism-based; set-up: dose 33.8 mg/kg; procedure, shortened: as §1
Mus musculus [27] = experiment: Antifertility activity in male Swiss albino mouse assessed as viable conceptus at 10 mg/kg, ip qd administered for 5 days followed by mating measured after 1 week; assay type: functional, organism-based; set-up: dose 10 mg/kg; procedure, shortened: as §1
Mus musculus [28] = experiment: Antifertility activity in male Swiss albino mouse assessed as nonpregnant female mouse at 15 mg/kg, po qd administered for 5 days followed by mating measured after 5 weeks; assay type: functional, organism-based; set-up: dose 15 mg/kg; procedure, shortened: as §1
Mus musculus [29] = experiment: Antifertility activity in male Swiss albino mouse assessed as nonpregnant female mouse at 33.8 mg/kg, ip qd administered for 5 days followed by mating measured after 1 week; assay type: functional, organism-based; set-up: dose 33.8 mg/kg; procedure, shortened: as §1
L1210 [30] = experiment: Antitumor activity against mouse L1210 cells allografted in mouse assessed as mean survival time at 10 mg/kg, ip after 9 days; assay type: functional; settings: route intraperitoneal; procedure, shortened: as §2
Mus musculus [31] = experiment: Toxicity in mouse allografted with mouse L1210 cells assessed as death at 20 mg/kg, ip; assay type: organism-based; set-up: dose 20 mg/kg, route intraperitoneal; settings: in vivo; procedure, shortened: as §2
Mus musculus [32] = experiment: Antifertility activity in male Swiss albino mouse assessed as nonpregnant female mouse at 10 mg/kg, ip qd administered for 5 days followed by mating measured after 3 weeks; assay type: functional, organism-based; set-up: dose 10 mg/kg; procedure, shortened: as §1
Mus musculus [33] = experiment: Antifertility activity in male Swiss albino mouse assessed as viable conceptus at 10 mg/kg, po qd administered for 5 days followed by mating measured after 4 weeks; assay type: functional, organism-based; set-up: dose 10 mg/kg; procedure, shortened: as §1
Mus musculus [34] = experiment: Antifertility activity in male Swiss albino mouse assessed as reduction of litter size at 10 mg/kg, po administered for 5 days followed by mating measured for 2 weeks; assay type: functional, organism-based; set-up: dose 10 mg/kg; procedure, shortened: as §1

Structure (SMILES): O=P(N1CC1)(N1CC1)C12CC3CC(CC(C3)C1)C2
- logP [1]: 0.88
- Activity (Mus musculus [2]): inactive
- Activity (Mus musculus [3]): inactive
- Activity (Mus musculus [4]): inactive
- Activity (Mus musculus [5]): inactive
- Activity (Mus musculus [6]): inactive
- Activity (Mus musculus [7]): inactive
- Activity (Mus musculus [8]): inactive
- Activity (Mus musculus [9]): Active
- Activity (Mus musculus [10]): Active
- T/C (L1210 [11]): 243%
- Activity (Mus musculus [12]): inactive
- Activity (Mus musculus [13]): inactive
- Activity (Mus musculus [14]): Active
- Activity (Mus musculus [15]): Toxic
- Activity (Mus musculus [16]): Active
- Activity (Mus musculus [17]): inactive
- Activity (Mus musculus [18]): Active
- Activity (Mus musculus [19]): inactive
- Activity (Mus musculus [20]): Active
- Activity (Mus musculus [21]): inactive
- Activity (Mus musculus [22]): Active
- solubility [23]: 0.94%
- Activity (Mus musculus [24]): inactive
- Activity (Mus musculus [25]): inactive
- Activity (Mus musculus [26]): inactive
- Activity (Mus musculus [27]): Active
- Activity (Mus musculus [28]): inactive
- Activity (Mus musculus [29]): Active

Structure (SMILES): O=P(NC12CC3CC(CC(C3)C1)C2)(N1CC1)N1CC1
- logP [1]: 1.45
- T/C (L1210 [30]): 244%
- Activity (Mus musculus [31]): Toxic
- Activity (Mus musculus [32]): Active
- Activity (Mus musculus [33]): inactive
- Activity (Mus musculus [34]): Active
- solubility [23]: 0.13%
- Activity (Mus musculus [27]): Active
